ChEMBL document CHEMBL4477193, “The Natural Product Essramycin and Three of Its Isomers Are Devoid of Antibacterial Activity” (J Nat Prod, 2016)
Activity calls are given as the source filed them.

Columns and labels:
Type in all cases: functional, organism-based
Klebsiella pneumoniae = test: Antibacterial activity against Klebsiella pneumoniae ATCC 700603 up to 128 ug/ml after 16 to 20 hrs by broth microdilution assay
In short: (§1)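 MIC testing across a concentration series whose top concentration was 128 μg/mL. The E. faecium strain is NCTC 7171 (ATCC 19734). The testing method follows an earlier report.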

Acinetobacter baumannii = test: Antibacterial activity against Acinetobacter baumannii ATCC 17961 up to 128 ug/ml after 16 to 20 hrs by broth microdilution assay; in short: as §1
Pseudomonas aeruginosa = test: Antibacterial activity against Pseudomonas aeruginosa ATCC 27853 up to 128 ug/ml after 16 to 20 hrs by broth microdilution assay; in short: as §1
Klebsiella aerogenes = test: Antibacterial activity against Enterobacter aerogenes ATCC 35029 up to 128 ug/ml after 16 to 20 hrs by broth microdilution assay; in short: as §1
Escherichia coli = test: Antibacterial activity against Escherichia coli ATCC 25922 up to 128 ug/ml after 16 to 20 hrs by broth microdilution assay; in short: as §1
Enterococcus faecium = test: Antibacterial activity against Enterococcus faecium ATCC 19734 up to 128 ug/ml after 16 to 20 hrs by broth microdilution assay; in short: as §1
Staphylococcus aureus = test: Antibacterial activity against Staphylococcus aureus ATCC 29213 up to 128 ug/ml after 16 to 20 hrs by broth microdilution assay; in short: as §1

Measured: Activity

Cc1cc(=O)[nH]c2nc(CC(=O)c3ccccc3)nn12
inactive: all assays above

Cc1cc(=O)n2c(CC(=O)c3ccccc3)nnc2[nH]1
inactive: all assays above

Cc1cc(=O)[nH]c2nnc(CC(=O)c3ccccc3)n12
inactive: all assays above

Cc1cc(=O)n2nc(CC(=O)c3ccccc3)nc2[nH]1
inactive: all assays above
